Calls of active or inactive are those of the source. The rule behind the calls is not given here.
Key:
Rattus norvegicus = assay: Reversal of amphetamine-induced prepulse inhibition in Sprague-Dawley rat at 1 mg/kg, sc administered 30 min before testing followed by administration of amphetamine 15 mins prior to testing; assay type: functional, organism-based
In short: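 In rats with amphetamine-disrupted prepulse inhibition, the compound was dosed sc as a suspension in 0.5% methylcellulose in water. Startle reflex and PPI alone were also assessed, and the analysis used the collapsed data set. Plasma and brain levels were taken from randomly chosen animals (N=2/dose) at the end of the study (1.67 h).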

[1] = Toxicity in dog assessed as salivation at 5 mg/kg, po using spray-dried dispersion formulation; assay type: organism-based, Canis lupus familiaris; settings: in vivo
[2] = Toxicity in dog assessed as salivation at 3 mg/kg, po using spray-dried dispersion formulation; assay type: organism-based, Canis lupus familiaris; settings: in vivo
[3] = biological target: Muscarinic acetylcholine receptor M3 (Homo sapiens, UniProt P20309); assay: Positive allosteric modulation of human recombinant muscarinic M3 receptor stably expressed in CHO cells assessed as increase in Ach-induced accumulation of intracellular calcium level upto 10 uM incubated for 10 mins followed by addition of Ach at EC20 concentration by Fluo-8AM dye based FLIPR TETRA method
[4] = Unbound brain concentration in amphetamine-induced C57BL/6J mouse model of hyperlocomotion at 0.32 mg/kg, sc measured after 1 hr; assay type: ADME, organism-based; settings: in vivo
In short: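 Satellite PK animals from the mouse aLMA study, N=2/dose. Dosed subcutaneously with a solution in 5/15/80 DMSO/Solutol/water. Plasma and brain were sampled at T = 1 h.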

[5] = Partial agonist activity at muscarinic M2/M3 receptor in Hartley guinea pig ileum assessed as stimulation of contraction relative to carbachol; assay type: tissue-based, Cavia porcellus
In short: (§1)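 Agonist mode used a guinea pig ileum tissue bath with the compound applied alone. Concentration–response curves were run with or without the non-selective muscarinic antagonist atropine. Contraction was expressed relative to the maximal carbachol response.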

[6] = Unbound plasma concentration in CD-1 mouse at 3.2 mg/kg, sc measured after 2 hrs by LC-MS/MS analysis; assay type: ADME, organism-based; settings: in vivo
[7] = Unbound plasma concentration in scopolamine-induced Wistar rat model at 0.32 mg/kg, po measured after 1 hr; assay type: ADME, organism-based; settings: in vivo
In short: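 Plasma sampled 1 h after oral dosing in satellite animals (N=2/dose) given the same dosing solution as the water-maze study (suspension in 0.5% methylcellulose in water); unbound concentration reported as the group average.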

[8] = fAUC (0 to 24 hrs) in rat at 3 mg/kg, po administered for 14 days; assay type: ADME, organism-based; settings: in vivo, 336 h, time 14 day
In short: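 2-week repeat oral dosing in rats, 0.5% methylcellulose formulation; N=4/sex/dose; doses 3, 10, 30 (males)/15 (females) mg/kg; unbound exposures reported per dose and sex.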

[9] = Clearance in rat at 1 mg/kg, iv administered as single bolus dose; assay type: ADME, organism-based; settings: in vivo
[10] = Unbound brain concentration in CD-1 mouse at 1 mg/kg, sc measured after 2 hrs by LC-MS/MS analysis; assay type: ADME, organism-based; settings: in vivo
[11] = Toxicity in male Beagle dog assessed as increase in blood pressure at 3 mg/kg, po observed upto 9 hrs post last dose by telemetry; assay type: organism-based, Canis lupus familiaris; settings: in vivo
In short: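 Crossover telemetry study in dogs at three oral doses (0.3, 1 and 3 mg/kg), N=4. Endpoints were blood pressure, maximum systolic left ventricular pressure, LV +dP/dt max, activity, heart rate, and RR, QT and QTc intervals, followed up to 9 h post dose.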

[12] = biological target: T1, Muscarinic acetylcholine receptor M1 (Homo sapiens) (UniProt P11229); assay: Binding affinity to human muscarinic M1 receptor stably expressed in CHO cells assessed as increase in intracellular calcium level measured after 10 mins by Fluo-8AM dye based FLIPR TETRA method; assay type: cell-based; settings: filed as positive allosteric modulator
T1 sequence (whole entry): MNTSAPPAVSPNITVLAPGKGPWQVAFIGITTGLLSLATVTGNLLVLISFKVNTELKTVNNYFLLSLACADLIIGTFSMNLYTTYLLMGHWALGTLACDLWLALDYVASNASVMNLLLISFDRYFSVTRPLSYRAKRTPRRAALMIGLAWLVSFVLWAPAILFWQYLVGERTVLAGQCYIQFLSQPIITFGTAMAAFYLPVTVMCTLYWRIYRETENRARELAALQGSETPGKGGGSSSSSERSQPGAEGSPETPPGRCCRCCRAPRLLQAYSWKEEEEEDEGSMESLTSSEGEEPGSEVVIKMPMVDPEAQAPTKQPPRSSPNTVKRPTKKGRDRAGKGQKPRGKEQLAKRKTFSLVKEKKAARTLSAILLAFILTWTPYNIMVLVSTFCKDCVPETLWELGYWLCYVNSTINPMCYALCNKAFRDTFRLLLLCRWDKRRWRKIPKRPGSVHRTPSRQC

Mus musculus = assay: In vivo positive allosteric modulation of muscarinic M1 receptor in CD-1 mouse assessed as increase in ACh-induced IP-1 levels in […] tissue administered subcutaneously measured after 2 hrs by HTRF assay; assay type: functional, organism-based
In short: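 Mice were dosed subcutaneously with a solution in 5/15/80 DMSO/Solutol/water across a 0.1–10 mg/kg dose series. IP1 accumulation in striatum was measured over a 2 h treatment and expressed as fold increase over baseline for each animal. Compound levels were measured in striatal tissue at 2 h (N=5/dose), and unbound brain concentration was derived from these.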

[13] = Positive allosteric modulation of muscarinic M2/M3 receptor in Hartley guinea pig ileum assessed as increase in donepezil-induced stimulation of contraction in presence of mAChR antagonist atropine; assay type: tissue-based, Cavia porcellus
In short: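 PAM mode used guinea pig ileum in a tissue bath. Contraction concentration–response curves were run in the presence of an EC20 of donepezil, with or without atropine.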

[14] = In vivo positive allosteric modulation of muscarinic M1 receptor in CD1 mouse assessed as increase in ACh-induced IP-1 levels in […] tissue at 10 mg/kg, sc measured after 2 hrs by HTRF assay relative to baseline; assay type: functional
In short: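 Given sc as a solution in 5/15/80 DMSO/Solutol/water. Striatal IP1 was read 2 h after dosing and expressed as fold increase over baseline. Compound levels were measured in striatal tissue at 2 h (N=5/dose). Each animal's fold increase was plotted against its unbound brain concentration.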

[15] = Fraction unbound in Beagle dog plasma; assay type: ADME, Canis lupus familiaris
[16] = Ratio of fAUC in dog brain to plasma; assay type: ADME, cell-free, Canis lupus familiaris; settings: brain and plasma, read-out: Ratio AUC
[17] = Toxicity in female rat assessed as increase in food intake at 15 mg/kg, po administered for 14 days; assay type: organism-based; settings: in vivo, 336 h, time 14 day
In short: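 Two-week repeat-dose toxicity study in rats. Oral dosing in 0.5% methylcellulose at 3, 10, 30 (males)/15 (females) mg/kg, N=4/sex/dose. Food intake, body weight gain and histopathology were assessed.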

[18] = Partial agonist activity at muscarinic M2/M3 receptor in Hartley guinea pig ileum assessed as stimulation of contraction in presence of mAChR antagonist atropine; assay type: tissue-based, Cavia porcellus; in short: as §1

Sequence of Muscarinic acetylcholine receptor M3 (P20309 whole entry): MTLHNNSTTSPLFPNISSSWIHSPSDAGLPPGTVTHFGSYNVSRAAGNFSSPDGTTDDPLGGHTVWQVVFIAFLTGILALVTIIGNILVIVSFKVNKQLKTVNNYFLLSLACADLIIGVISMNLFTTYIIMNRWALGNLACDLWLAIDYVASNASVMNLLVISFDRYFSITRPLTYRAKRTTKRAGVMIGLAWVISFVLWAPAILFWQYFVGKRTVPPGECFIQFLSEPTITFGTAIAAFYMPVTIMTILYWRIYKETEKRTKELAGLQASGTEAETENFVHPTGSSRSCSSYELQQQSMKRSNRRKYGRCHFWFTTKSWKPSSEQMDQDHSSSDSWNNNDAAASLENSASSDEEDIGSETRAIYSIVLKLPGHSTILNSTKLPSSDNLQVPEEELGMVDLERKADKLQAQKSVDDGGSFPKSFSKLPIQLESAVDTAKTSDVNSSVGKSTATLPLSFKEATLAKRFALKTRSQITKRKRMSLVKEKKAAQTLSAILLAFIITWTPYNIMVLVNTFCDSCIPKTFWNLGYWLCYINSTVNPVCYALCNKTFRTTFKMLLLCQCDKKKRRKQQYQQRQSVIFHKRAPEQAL

Activity [3]: Not Active
Drug uptake(free) [4]: 6.38 nM
Emax [5]: 77%
Cp(f) [6]: 176 nM
Cp(f) [7]: 3.7 nM
fAUC [8]: 1.856 µM·h
clearance [9]: 3.29 mL/min/kg
Drug uptake(free) [10]: 14.3 nM
Ka [12]: 2 µM
Activity [13]: Not Active
Fu [15]: 8.1%
Kp uu [16]: 0.3
Activity [18]: Not Active
Structure (SMILES): Cc1cnc(C(=O)N[C@H]2CCOC[C@@H]2O)cc1Cc1ccc(-c2cscn2)cc1
Activity (Rattus norvegicus): Active
Activity [1]: Toxic
Activity [2]: Toxic
Activity [11]: 7 mmHg
Activity (Mus musculus): Dose-dependent effect
fold change (FC) [14]: 42
Activity [17]: Non-Toxic

From ChEMBL document CHEMBL4715734, “Discovery of the Potent and Selective M1 PAM-Agonist N-[(3R,4S)-3-Hydroxytetrahydro-2H-pyran-4-yl]-5-methyl-4-[4-(1,3-thiazol-4-yl)benzyl]pyridine-2-carboxamide (PF-06767832): Evaluation of Efficacy and Cholinergic Side Effects” (J Med Chem, 2016)
